The values that follow come from ChEMBL document CHEMBL1130252, “5-HT1B receptor antagonist properties of novel arylpiperazide derivatives of 1-naphthylpiperazine” (J Med Chem, 1997).

Structures are written as SMILES. Some results are limits rather than exact numbers.

The target in experiment [1] is T1, 5-hydroxytryptamine receptor 1B (Homo sapiens, UniProt P28222). The experiment in a line: Agonist activity at 5-hydroxytryptamine 1B receptor by measuring the inhibition of forskolin-stimulated cAMP formation. It is filed as functional. The method, boiled down:
(§1)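 Human 5-HT1B receptors expressed in CHO-K1 cells. Agonist response read as inhibition of forskolin-stimulated cAMP formation. EC50 determined, and Emax expressed as a percentage of the maximal inhibition produced by 1 µM 5-HT. Values are the mean of two or three experiments, each run in duplicate, with individual values typically within ±10-20% of the mean.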
In general terms: Changes in cAMP serve as a functional read-out for many G protein-coupled receptors.

The target of experiment [2] is T2, 5-hydroxytryptamine receptor 1A (Homo sapiens, UniProt P08908).
T2 sequence (P08908 whole entry): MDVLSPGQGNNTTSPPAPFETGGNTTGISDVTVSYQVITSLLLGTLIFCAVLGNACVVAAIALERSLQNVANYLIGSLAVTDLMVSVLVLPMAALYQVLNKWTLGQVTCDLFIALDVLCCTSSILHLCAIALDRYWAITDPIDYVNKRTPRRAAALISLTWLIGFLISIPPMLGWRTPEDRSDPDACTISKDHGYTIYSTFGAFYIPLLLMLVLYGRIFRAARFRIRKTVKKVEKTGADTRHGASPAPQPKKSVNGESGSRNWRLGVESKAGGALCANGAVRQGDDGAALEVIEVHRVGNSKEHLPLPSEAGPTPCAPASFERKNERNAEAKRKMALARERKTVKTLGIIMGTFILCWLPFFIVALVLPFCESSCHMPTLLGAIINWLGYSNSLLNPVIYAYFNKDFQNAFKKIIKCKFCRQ
The experiment in a line: Receptor binding affinity for cloned human 5-hydroxytryptamine 1A receptor in HeLa cells. It is filed as cell-based.

Experiment [3] addresses T1, 5-hydroxytryptamine receptor 1B. The experiment in a line: Percentage Maximal inhibition obtained with 1 uM 5-HT against 5-hydroxytryptamine 1B receptor. The method, boiled down:
as §1

The target is the same in experiment [4]. Put plainly: Antagonism tested at 1 uM against the agonist-induced inhibitory effect of 10 nM 5-carbamoyltryptamine(5-CT). The class given is functional. The method, boiled down: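 Run in the same forskolin-stimulated cAMP system, with h5-HT1B receptors expressed in CHO-K1 cells. The compound at 1 µM was tested against the inhibition of cAMP formation produced by 10 nM 5-CT. Values are the mean of two or three experiments, each in duplicate.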

The target in experiment [5] is 5-hydroxytryptamine receptor 1D (Homo sapiens, UniProt P28221). Put plainly: Receptor binding affinity for cloned human 5-hydroxytryptamine 1D receptor in Cos-7 cells. It is filed as cell-based.
The target of experiment [6] is T1, 5-hydroxytryptamine receptor 1B. Put plainly: Receptor binding affinity for cloned human 5-hydroxytryptamine 1B receptor in Cos-7 cells. The class given is cell-based.
For experiment [7] the target is unchanged. The note with it: 1 uM.

T1 sequence (P28222 whole entry): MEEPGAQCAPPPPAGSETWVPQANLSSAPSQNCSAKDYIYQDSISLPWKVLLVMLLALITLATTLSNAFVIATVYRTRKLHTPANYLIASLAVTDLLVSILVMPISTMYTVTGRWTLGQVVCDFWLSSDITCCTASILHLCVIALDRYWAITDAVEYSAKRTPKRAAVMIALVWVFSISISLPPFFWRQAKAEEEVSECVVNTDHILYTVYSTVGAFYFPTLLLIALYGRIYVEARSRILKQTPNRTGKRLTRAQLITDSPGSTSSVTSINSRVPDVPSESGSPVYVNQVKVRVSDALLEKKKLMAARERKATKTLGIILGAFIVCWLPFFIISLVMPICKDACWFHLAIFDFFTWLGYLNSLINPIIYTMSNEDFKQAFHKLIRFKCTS
Chain of 5-hydroxytryptamine receptor 1D (P28221 whole entry): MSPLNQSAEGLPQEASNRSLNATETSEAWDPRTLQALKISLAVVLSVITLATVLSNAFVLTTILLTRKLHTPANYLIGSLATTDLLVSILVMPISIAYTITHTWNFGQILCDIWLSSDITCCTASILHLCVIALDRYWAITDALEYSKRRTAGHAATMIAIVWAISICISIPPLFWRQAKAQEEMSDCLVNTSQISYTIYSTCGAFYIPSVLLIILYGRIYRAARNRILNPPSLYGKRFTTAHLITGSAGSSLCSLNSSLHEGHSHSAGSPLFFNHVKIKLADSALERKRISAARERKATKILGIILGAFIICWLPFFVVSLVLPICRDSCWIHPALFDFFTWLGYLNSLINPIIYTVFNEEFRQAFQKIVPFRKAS

As usually defined, the EC50 is the midpoint of the concentration-response curve. By Ki is commonly meant a measure of affinity in units of concentration, obtained from inhibition or displacement. The term Emax denotes the size of the effect at its maximum, as opposed to the concentration needed. On to `CN1CCN(c2cccc3ccc(OCC(=O)N4CCN(c5cccc6ccccc56)CC4)cc23)CC1`, for which the EC50 in experiment [1] was more than 1000 nM. Moreover, the inhibition constant (Ki) was 114 nM in experiment [2], 0.88 nM in experiment [5] and 0.43 nM in experiment [6]. This compound had an Emax in experiment [3] of less than 10%. The same compound showed an Antagonism in experiment [4] of 57%.

`Cc1ccccc1N1CCN(C(=O)COc2ccc3cccc(N4CCN(C)CC4)c3c2)CC1` showed an EC50 in experiment [1] of more than 1000 nM. For the same compound, the maximal response (Emax) in experiment [3] was less than 10%. The same compound showed an Antagonism in experiment [7] of 80%. Moreover, the Ki in experiment [5] was found to be 0.69 nM; in experiment [6], 0.3 nM.

For `CN1CCN(c2cccc3ccc(OCC(=O)N4CCN(c5cccc6c5OCCO6)CC4)cc23)CC1`, in experiment [1], the midpoint of the response, the EC50, lay at 25 nM. The Ki in experiment [2] turned out to be 14.1 nM; in experiment [5] it was 0.45 nM; in experiment [6], 0.43 nM. For the same compound, the Emax in experiment [3] was determined as 58%. In experiment [4], this compound showed an Antagonism of 45%.

In turn, `Cc1cc(C)c(N2CCN(C(=O)COc3ccc4cccc(N5CCN(C)CC5)c4c3)CC2)c(C)c1` registered a concentration giving a half-maximal response (EC50) in experiment [1] of 25 nM. Besides, the Ki was found to be 117 nM in experiment [2], 1.9 nM in experiment [5] and 1.4 nM in experiment [6]. This compound displayed a maximal response (Emax) in experiment [3] of 26%. Besides, in experiment [4], the Antagonism is 46%.

The compound `COc1ccc2ccc(N3CCNCC3)cc2c1` gave an EC50 in experiment [1] of more than 1000 nM. Besides, the Ki in experiment [2] is 2.8 nM; in experiment [5] it was 0.7 nM; in experiment [6], 2 nM. The compound further registered an Emax in experiment [3] of less than 10%. In experiment [4], this compound registered an Antagonism of 95%.

For `Cc1ccccc1CN1CCN(C(=O)COc2ccc3cccc(N4CCN(C)CC4)c3c2)CC1`, the concentration for a half-maximal effect (EC50) in experiment [1] is more than 1000 nM. Further, the Ki in experiment [2] came to 22.7 nM; in experiment [5] it was 0.55 nM; in experiment [6], 0.2 nM. In experiment [3], this compound registered an Emax of less than 10%. The compound also yielded an Antagonism in experiment [4] of 87%.

In experiment [1], `c1ccc2c(N3CCNCC3)cccc2c1` yielded a concentration giving a half-maximal response (EC50) of more than 1000 nM. Further, the figures for the inhibitory constant (Ki) in experiment [2], in experiment [5] and in experiment [6] were 9.2 nM, 6.2 nM and 10.1 nM, respectively. This compound yielded a maximal effect (Emax) in experiment [3] of less than 10%. In addition, the Antagonism in experiment [4] stood at 96%.

In turn, `CN1CCN(c2cccc3ccc(OCC(=O)N4CCN(c5ccccc5C#N)CC4)cc23)CC1` came in with an EC50 in experiment [1] of 28 nM. Moreover, the Ki in experiment [2] amounted to 12.3 nM; in experiment [5] it was 0.51 nM; in experiment [6], 0.38 nM. This compound displayed a maximum response (Emax) in experiment [3] of 48%. The Antagonism in experiment [4] is 56%.

Regarding `COc1cccc(N2CCN(C(=O)COc3ccc4cccc(N5CCN(C)CC5)c4c3)CC2)c1OC`, in experiment [1], the EC50 worked out at 30 nM. The inhibitory constant (Ki) in experiment [2] amounted to 13.4 nM; in experiment [5] it was 0.62 nM; in experiment [6], 0.44 nM. In experiment [3], this compound had an Emax of 69%. This compound also registered an Antagonism in experiment [4] of 47%.
